One data set has as its system J774.A1. As to the kind of experiment: Cytotoxicity against mouse J774A1 cells up to >100 uM after 24 to 48 hrs by MTT assay. In kind it is functional, cell-based.
A further data set addresses Albumin (Bos taurus, UniProt P02769). As to the kind of experiment: Binding affinity to bovine serum albumin by surface plasmon resonance. It is filed as ADME. Conditions: cattle, isolated protein. Summed up:
(§1)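 Biacore SPR. TTL and BSA each amine-coupled (100 µg/mL in 10 mM sodium acetate, pH 5.0) to 8-12 kRU, with an unmodified reference surface. Running buffer 10 mM NaH2PO4, 150 mM NaCl, 0.5% DMSO, pH 7.4. Five-point 2-fold series, typically 0.05-10 µM, in triplicate. 25 °C, 50 µL/min, 60 s association, 200 s dissociation. Double-referenced. KD fitted from at least 10 curves.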

The test system of a further data set is HEK293. As to the kind of experiment: Cytotoxicity against HEK293 cells up to >100 uM after 24 to 48 hrs by MTT assay. In kind it is functional, cell-based. Conditions: Homo sapiens. (Tetrazolium dyes change colour on reduction, which living cells bring about.)
A further data set concerns the target T1, Tubulin--tyrosine ligase (Homo sapiens, UniProt Q8NG68).
T1 sequence (Q8NG68 whole entry): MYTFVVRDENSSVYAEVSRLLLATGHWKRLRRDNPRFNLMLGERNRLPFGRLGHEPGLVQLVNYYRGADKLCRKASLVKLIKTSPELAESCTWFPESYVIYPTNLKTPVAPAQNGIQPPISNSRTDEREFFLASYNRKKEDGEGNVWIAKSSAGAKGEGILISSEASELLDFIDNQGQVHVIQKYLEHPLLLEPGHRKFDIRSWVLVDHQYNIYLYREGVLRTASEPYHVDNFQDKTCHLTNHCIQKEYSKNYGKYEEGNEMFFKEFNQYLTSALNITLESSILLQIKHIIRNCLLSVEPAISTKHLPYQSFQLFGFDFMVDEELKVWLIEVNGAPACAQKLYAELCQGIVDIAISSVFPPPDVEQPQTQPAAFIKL
As to the kind of experiment: Binding affinity to TTL by surface plasmon resonance. Summed up:
as §1
In general terms: SPR reads the build-up and loss of mass on a sensor chip optically.

For data set [1], the target named is T2, Tubulin--tyrosine ligase (Homo sapiens) (UniProt Q8NG68).
T2 sequence (whole entry): T1 sequence (Q8NG68 whole entry)
The experiment in a line: Inhibition of TTL in human MCF7 cells assessed as increase in delta2-tubulin level at 100 uM after 24 to 48 hrs by Western blot. In kind it is cell-based. Summed up:
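MCF-7 cells were grown in DMEM with 10% FBS at 37 °C, 5% CO2, seeded at 4 × 10^5 per well, and treated 24 h later with or without 100 µM compound for 24 and 48 h. NP-40 lysates (20 µg protein, Bradford) were run on 10% SDS-PAGE and blotted. Membranes were probed overnight at 4 °C with rabbit polyclonal anti-Δ2-α-tubulin.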
In general terms: A western blot detects proteins with antibodies after separation by electrophoresis.

The next data set concerns MCF7. The experiment in a line: Cytotoxicity against human MCF7 cells up to >100 uM after 24 to 48 hrs by MTT assay. In kind it is functional, cell-based.

The source made the active and inactive calls. No cut-off for these calls is given here.

One may read the Kd as the free concentration of one partner at which half of the binding sites on the other are occupied at equilibrium, for simple one-to-one binding. The low end stands for tighter binding, the high end for weaker binding.

Chain of Albumin (P02769 whole entry): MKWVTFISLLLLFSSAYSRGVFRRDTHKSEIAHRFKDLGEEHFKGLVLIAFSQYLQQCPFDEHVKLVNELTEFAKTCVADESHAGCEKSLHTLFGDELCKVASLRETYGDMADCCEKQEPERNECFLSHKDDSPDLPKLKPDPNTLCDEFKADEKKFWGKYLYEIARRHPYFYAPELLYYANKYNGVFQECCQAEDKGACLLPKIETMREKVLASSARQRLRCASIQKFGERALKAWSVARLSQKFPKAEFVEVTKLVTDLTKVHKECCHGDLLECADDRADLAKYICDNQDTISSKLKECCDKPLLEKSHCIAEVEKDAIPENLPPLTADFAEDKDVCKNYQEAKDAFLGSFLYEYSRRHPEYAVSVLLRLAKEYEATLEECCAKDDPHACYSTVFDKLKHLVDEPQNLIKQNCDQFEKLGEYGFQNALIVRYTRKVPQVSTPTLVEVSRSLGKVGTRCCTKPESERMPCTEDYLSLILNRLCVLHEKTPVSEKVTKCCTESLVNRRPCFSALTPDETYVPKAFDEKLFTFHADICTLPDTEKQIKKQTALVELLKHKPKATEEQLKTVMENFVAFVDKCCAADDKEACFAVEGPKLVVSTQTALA

For `CC1=CC(=O)O[C@@H]1[C@@H](O)/C=C(\C)CC[C@@H]1[C@@]2(C)CCC[C@]3(C)[C@@H]2[C@H](C[C@@]1(C)O)O[C@@H]3O`, the outcome in the data set on J774.A1, in the data set on HEK293 and with MCF7 was inactive. In addition, the Activity entry on Albumin is given as “Not Active”. Further, binding on Tubulin--tyrosine ligase was characterised by a dissociation constant (Kd) of 210 µM. Also, in data set [1], the result was Active.
As to `CC1=CC(=O)O[C@@H]1[C@@H](O)/C=C(\C)CC[C@@H]1[C@@]2(C)CCC[C@@]3(C)C(=O)O[C@@H](C[C@@]1(C)O)[C@H]23`, the outcome in the data set with J774.A1, in the data set with HEK293 and in the data set on MCF7 was inactive. Besides, the Activity result at Albumin is “Not Active”. Moreover, the result in data set [1] was Active.
In the case of `C=C1C[C@@H]2OC[C@]3(C)CCC[C@](C)([C@H]1CC/C(C)=C/C[C@H]1OC(=O)C=C1C)[C@@H]23`, the outcome in the data set with J774.A1, with HEK293 and with MCF7 was inactive. For the same compound, the Activity entry at Albumin is “Not Active”. This compound also showed a dissociation constant (Kd) at Tubulin--tyrosine ligase of 8.7 µM.
Turning to `CC1=CC(=O)O/C1=C\C=C(/C)CC[C@@H]1[C@@]2(C)CCC[C@@]3(C)C(O)O[C@@H](C[C@@]1(C)O)[C@H]23` (stereo partly specified), the outcome in the data set on J774.A1, with HEK293 and with MCF7 was inactive. On Albumin, the Activity entry is listed as “Not Active”. At Tubulin--tyrosine ligase, this compound showed a Kd of 0.48 µM.

The values are drawn from ChEMBL document CHEMBL1136963, “Sesterterpenes as tubulin tyrosine ligase inhibitors. First insight of structure-activity relationships and discovery of new lead” (J Med Chem, 2009).
